Measured values reported in paper PMC3065020 (Journal of nuclear medicine : official publication, Society …, 2009).

How the values were obtained:
[1] = target: T1, Aβ aggregates in postmortem AD brain homogenates (Homo sapiens, UniProt P05067); assay type: binding
In vivo biodistribution = test: In vivo biodistribution; set-up: species or system mouse; conditions: for Brain concentration at 2 min / Brain concentration at 60 min: intravenous; for Brain uptake at 2 min after injection / Brain uptake at 60 min after injection: intravenous tracer dose of the metabolite
In short: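 CD-1 mice (20–26 g, male and female) received 370 kBq (10 µCi) of radiotracer in 10% ethanol/90% saline with 0.5% ascorbic acid by tail vein. Mice were killed by cardiac puncture under isoflurane at 2, 60, 120 and 180 min, with 3 animals per time point. Organs were weighed and γ-counted, and percentage dose was calculated against diluted aliquots of the injectate. Separately prepared labelled metabolites were also tested in healthy mice.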

[2] = target: T1, Aβ aggregates in postmortem AD brain homogenates; test: Saturation binding of ^18F-AV-45 in postmortem AD brain homogenates
In short: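 Gray matter from frozen AD brains was homogenized in PBS, diluted to 50–100 mg/mL and stored at −80°C. Saturation binding was run on 4 different AD brain homogenates. Binding was analysed by Scatchard plot with nonlinear regression, and Bmax was expressed as fmol/mg protein.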

[3] = Small-animal PET of monkey brain; assay type: in vivo, rhesus monkey
In short: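 A young adult female rhesus monkey (6.65 kg) was intubated and kept under isoflurane, with a hindlimb venous catheter. After a transmission scan, it received 173.9 MBq (4.7 mCi; 71,262 MBq/mmol) of radiotracer in 3 mL of 95% saline/5% ethanol as a 1-min bolus. Emission data were collected for 90 min, corrected for attenuation and scatter, and reconstructed by 3D MAP. Manual volumetric ROIs (striatum, thalamus, cortex, white matter), drawn on the summed 60–90-min image, gave time–activity curves.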

[4] = In vivo metabolism in mice
In short: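 Healthy mice received 370–555 MBq (10–15 mCi) of radiotracer by tail vein and were killed at 2, 10, 30 or 60 min. Plasma was separated by centrifugation (3,000 rpm, 2 min) and mixed with an equal volume of acetonitrile. After spinning at 5,000 rpm for 5 min, the supernatant was run on C18 HPLC (0.1% TFA water/acetonitrile gradient, 1 mL/min) with radioactivity detection. Metabolites were identified by LC/MS.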

[5] = target: Aβ plaques in AD brain sections (Homo sapiens, UniProt P05067); test: In vitro autoradiography of postmortem human brain sections; assay type: binding; conditions: tracer 0.3 nM, 1 h
Chain of Aβ plaques in AD brain sections (P05067 672-713 limits assumed): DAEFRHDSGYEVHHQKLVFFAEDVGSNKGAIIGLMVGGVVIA
In short: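 Frozen brains from AD and control subjects were cut into 20-µm sections. Sections were incubated for 1 h with 0.3 nM radiotracer in 40% ethanol. They were then washed twice for 2 min in saturated Li2CO3 in 40% ethanol, once for 2 min in 40% ethanol, and rinsed in water for 30 s. Dried sections were exposed to film for 12–18 h, and the images were digitized.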

[6] = target: T1, Aβ aggregates in postmortem AD brain homogenates; test: Competitive binding assay against ^18F-AV-45 in postmortem AD brain homogenates; conditions: read-out: Inhibition constant (Ki) against binding of ^18F-AV-45 to Aβ aggregates, radioligand ^18F-AV-45, 2 h at 37°C

T1 sequence (P05067 672-713 limits assumed): as above

CNc1ccc(/C=C/c2ccc(OCCOCCOCCF)nc2)cc1 [^18F-AV-45, (E)-4-(2-(6-(2-(2-(2-^18F-fluoroethoxy)ethoxy)ethoxy)pyridin-3-yl)vinyl)-N-methyl benzenamine]
Kd ([1]; read-out: Kd = Koff/Kon, derived from kinetic measurement): 1.31 nM

CNc1ccc(/C=C/c2ccc(OCCOCCOCC[18F])nc2)cc1 [^18F-AV-45, (E)-4-(2-(6-(2-(2-(2-^18F-fluoroethoxy)ethoxy)ethoxy)pyridin-3-yl)vinyl)-N-methyl benzenamine]
Brain concentration at 2 min (In vivo biodistribution; female healthy mice, 2 min after administration (peak)): 6.23 %ID/g | Brain concentration at 60 min (In vivo biodistribution; female healthy mice): 1.84 %ID/g | Initial brain uptake of parent relative to either of its metabolites (In vivo biodistribution; healthy mice, initial uptake): 1.5 fold | Brain concentration at 2 min (In vivo biodistribution; male healthy mice, 2 min after administration): 7.33 %ID/g | Brain concentration at 60 min (In vivo biodistribution; male healthy mice): 1.88 %ID/g | Bmax (saturation binding), average ([2]; average of 4 different AD brain homogenates): 8,811 ± 1,643 fmol/mg protein | Bmax (saturation binding), representative example ([2]; representative AD brain homogenate, Figure 2): 7,215 fmol/mg of protein | Koff ([1]; dissociation from Aβ aggregates, AD brain homogenates): 0.00075 ± 0.0001 s⁻¹ | Specific binding or retention in healthy monkey brain ([3]; healthy rhesus monkey, no Aβ plaques): did not display any specific binding or prolonged retention in the brain | Time of peak activity in cortex ([3]; rhesus monkey, intravenous 173.9 MBq): 7 min | Injected dose localized in the brain at the peak ([3]; rhesus monkey, intravenous 173.9 MBq, estimated): about 4.4 % of the injected dose | Biologic T1/2 in mouse plasma ([4]; intravenous, estimated): less than 30 min | Parent remaining in plasma ([4]; mouse plasma, 30 min after intravenous injection): 30% | Labeling of AD brain sections containing Aβ plaques (autoradiogram) ([5]; AD brain sections): highly dense labeling | Labeling of brain sections of control subjects (autoradiogram) ([5]; control subject brain sections): no specific labeling

Nc1ccc(C=Cc2ccc(OCCOCCOCCF)nc2)cc1 [^18F-AV-160]
Brain uptake at 2 min after injection (In vivo biodistribution; healthy mice): 4.5 %ID/g | Brain uptake at 60 min after injection (In vivo biodistribution; healthy mice): 1.8 %ID/g | Metabolite share in plasma ([4]; mouse plasma, 30 min after intravenous injection of ^18F-AV-45): about 48%

CC(=O)N(C)c1ccc(/C=C/c2ccc(OCCOCCOCCF)nc2)cc1 [^18F-AV-267]
Ki [6]: 398 ± 45 nM

CC(=O)N(C)c1ccc(/C=C/c2ccc(OCCOCCOCC[18F])nc2)cc1 [^18F-AV-267]
Brain uptake at 2 min after injection (In vivo biodistribution; healthy mice): 3.3 %ID/g | Brain uptake at 60 min after injection (In vivo biodistribution; healthy mice): 1.8 %ID/g
